Compounds with a hit are over-represented: about 1.8% of the library has one in this group of screens.
M4 PAM – positive allosteric modulators of human muscarinic M4 receptor | P08173 | activation, % at 3 µM | 0.4% of 360,000 active | AID 624126 | CHO-K1 hM4/Gqi5, Fluo-8 calcium fluorescence, ACh EC20; 0% = ACh EC20, 100% = maximal ACh;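 active = activation above its plate's cutoff, the mean activation of sample wells plus 3 SD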
Target sequence (P08173 whole entry, looked up): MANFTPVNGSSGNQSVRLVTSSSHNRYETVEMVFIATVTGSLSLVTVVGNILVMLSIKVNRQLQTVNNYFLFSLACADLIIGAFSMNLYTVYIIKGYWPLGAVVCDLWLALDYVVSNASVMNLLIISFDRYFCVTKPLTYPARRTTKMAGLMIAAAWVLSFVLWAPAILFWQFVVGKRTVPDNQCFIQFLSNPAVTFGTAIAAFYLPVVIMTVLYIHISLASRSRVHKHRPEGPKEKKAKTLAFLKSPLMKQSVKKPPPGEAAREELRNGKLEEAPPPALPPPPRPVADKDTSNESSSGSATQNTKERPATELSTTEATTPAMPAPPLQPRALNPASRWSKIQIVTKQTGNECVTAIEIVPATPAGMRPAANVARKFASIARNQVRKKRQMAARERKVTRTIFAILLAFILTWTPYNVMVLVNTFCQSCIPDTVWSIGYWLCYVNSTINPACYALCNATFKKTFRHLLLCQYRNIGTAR
M5 ag – agonists of human muscarinic M5 receptor (CHRM5) | activation, % at 3 µM | P08912 | AID 624037 | CHO-K1 hM5 cells, Fluo-8 calcium fluorescence; 0% DMSO wells, 100% maximal acetylcholine response | 0.19% of 360,000 active;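 active = activation above the run's mean over test compounds plus 3 SD, cut at about 23% in these data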;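 note: signal is peak over basal fluorescence ratio across the kinetic read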
CHRM4 agonist – CHRM4 agonism in calcium assay | P08173 | CHO-K1 hM4/Gqi5, Fluo-8 calcium fluorescence; vehicle 0%, full acetylcholine response 100% | activation, % at 3 µM | 0.14% of 360,000 active;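 active = activation above the run mean over all test wells plus 3 SD, cut at about 32% in these data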;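 note: peak over basal fluorescence ratio per well then scaled between controls; 0% = DMSO wells and 100% = acetylcholine at EC100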
CHRM4 antagonist – blocks acetylcholine activation of human M4 receptor; P08173; 0.73% of 360,000 active; inhibition, % at 3 µM; AID 624125; CHO-hM4 cells, ACh EC80, Fluo-8 calcium fluorescence;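 active = inhibition above its plate's cutoff, the mean inhibition of sample wells plus 3 SD, cut at about 27% in these data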;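 note: 0% = acetylcholine EC80 with DMSO and 100% = DMSO without agonist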
CHRM5 antagonist – blocks acetylcholine activation of human M5 receptor. 0.59% of 360,000 active. CHO-hM5 cells, Fluo-8 calcium fluorescence, ACh EC80. P08912. inhibition, % at 3 µM;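 active = inhibition above a per-plate cutoff, the mean of that plate's test compounds plus 3 SD, cut at about 27% in these data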;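 note: 0% = acetylcholine EC80 with DMSO and 100% = DMSO without agonist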
M5 PAM – positive allosteric modulators of human muscarinic M5 receptor | P08912 | CHO-K1 hM5, Fluo-8 calcium, ACh EC20 PAM; 0% = ACh EC20, 100% = ACh EC100 | activation, % at 3 µM | 0.3% of 360,000 active | AID 624038;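 active = activation above the run cutoff, the mean activation of all test compounds plus 3 SD, cut at about 18% in these data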
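System: CHO-K1 cell line with stable human muscarinic M5 receptor expression | Also added: EC20 acetylcholine as agonist stimulus | Compound: One concentration, 3 µM final (nominal) | Timing: Fluo-8 loading 80 min at 37 °C plus 30 min room temperature | Measured by: Fluo-8 calcium dye fluorescence, kinetic read | Read-out basis: % activation, ACh-normalized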
Numbers without * were called inactive; ! = not active in a repeat.

SMILES	M4 PAM	M5 ag	CHRM4 agonist	CHRM4 antagonist	CHRM5 antagonist	M5 PAM
Cc1ccc(C)c(NC(=O)CN(C)C(C)C(=O)N2CC(C)CC(C)C2)c1 (stereo not given)	16	-3	2	-12	-21	19*
CSc1ncc2[nH]c(C(O)c3ccccc3)nc2n1 (stereo not given)	18*	6	10	-10	17	-11
Nc1[nH]c(C(=O)c2ccccc2)c(-c2ccncc2)c1C(=O)NC1CC1	7	0	2	-7	6	-1
COc1ccc(C(=O)N(C)C2CCCc3ccccc32)cc1OC1CCN(C(C)C)CC1 (stereo not given)	-10	-8	0	15	17	-5
Nc1ccc(/C=C/C(=O)c2cccs2)cc1	-7	33*	12	1	10	-11
CC(C)COC(=O)N1CCCC(c2cc(C(=O)Nc3ccccc3Cl)no2)C1 (stereo not given)	5	-1	-2	-15	8	9
CCC(=O)c1ccc(OCC(=O)OCC(=O)N2c3ccccc3NC(=O)C2(C)C)cc1	-1	2	5	-14	6	-5
Cc1ccc(NC(=O)CNC(=O)c2ccco2)c(Cl)c1	5	-6	2	-13	1	5
O=C(NCC1CCCO1)c1ccccc1 (stereo not given)	0	-7	0	5	-4	1
COc1ccccc1CNC(=O)Nc1nc(C(N)Cc2ccc(Cl)cc2)cs1 (stereo not given)	-4	6	15	27*	4	-1
COc1ccc(CC(=O)Nc2cccc(-c3nnc(-c4cccc(C)c4)o3)c2)cc1OC	-21	7	21	21	36*	-25
OC(C#CCN1CCCC1)(c1ccccc1)c1ccccc1	-18	-7	1	98*	99*	-17
C=CC[N+]1(CC#CCOC(c2ccccc2)c2ccccc2)CCOCC1	-11	-7	0	10	1	0
O=C(Nc1cccnc1)Nc1cc(Cl)cc(Cl)c1	-15	8	17	15	30*	-18
Cc1ccc(C)c(NS(=O)(=O)c2ccccc2C)c1	4	-5	-1	-3	0	4
Cc1ccc(-c2cc(C(=O)N3CCN(c4ccccc4O)CC3)c3ccccc3n2)cc1	-6	6	8	-6	9	-16
COCCN(C(=O)c1ccc(N2CCCC2=O)cc1)c1c(N)n(Cc2ccccc2)c(=O)[nH]c1=O	16	3	1	-10	7	8
CCc1nc2ccc(C(=O)NCc3ccc4c(c3)OCO4)cn2c1N(C)C(=O)Cc1ccccc1	-5	-2	3	9	2	0
O=c1c(-c2ccccc2)c(O)c2cccc3c2n1CCC3	17*	-3	0	-15	-3	2
COc1ccc(C(=O)CN(CCC(=O)O)S(=O)(=O)c2ccc([N+](=O)[O-])cc2)cc1	11	2	2	-2	9	-5
CCCCOc1cccc(C(=O)Nc2ccc(N3CCN(CC)CC3)cc2)c1	-17	-12	3	11	39*	-30
O=[N+]([O-])c1ccccc1C=NNc1ccccc1	-2	-4	-1	6	14	1
CCOC(=O)C1(C)CCCN1C(=O)c1ccc(C(=O)OC)cc1 (stereo not given)	-5	1	0	1	-5	0
O=C(OCC(=O)N1N=C(c2ccc(Cl)cc2)CC1c1ccco1)c1cccnc1 (stereo not given)	8	6	1	-5	-1	18*
